Source: paper PMC9116722 (Cancer chemotherapy and pharmacology, 2022)
“Also recorded” adds a separate entry of the source.

Assay: Adverse events
Assay type: in vivo, human
Method in brief: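 Patients with germline BRCA-mutated cancers, or BRCA-wildtype TNBC or platinum-refractory ovarian cancer, took oral drug continuously twice daily in 28-day cycles. There were nine dose levels from 50 to 500 mg BID under 3+3 escalation, run separately per cohort after the first DLT. Toxicities were graded by CTCAE v4.0, with DLTs assessed during cycle 1.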

For C[C@]1(c2nc3c(C(N)=O)cccc3[nH]2)CCCN1 [veliparib], the “Any Grade 3 toxicity” value (BRCAmut, DL9 500/500 mg AM/PM) was 1 (14) number of patients (%), the “Any Grade 4 toxicity” value (BRCAmut, DL9 500/500 mg AM/PM) was 1 (14) number of patients (%) and the “Appendicitis, Grade 3” value (BRCAmut, DL9 500/500 mg AM/PM) was 0 number of patients (%). The “Aspartate aminotransferase increased, Grade 3” value (BRCAmut, DL9 500/500 mg AM/PM) was 0 number of patients (%), the “Dehydration, Grade 3” value (BRCAmut, DL9 500/500 mg AM/PM) was 0 number of patients (%) and the “Dyspnea, Grade 4” value (BRCAmut, DL9 500/500 mg AM/PM) was 1 (14) number of patients (%). The “Fatigue, Grade 3” value (BRCAmut, DL9 500/500 mg AM/PM) was 0 number of patients (%), the “Headache, Grade 3” value (BRCAmut, DL9 500/500 mg AM/PM) was 0 number of patients (%) and the “Hypophosphatemia, Grade 3” value (BRCAmut, DL9 500/500 mg AM/PM) was 0 number of patients (%). The “Lymphocyte count decreased, Grade 3” value (BRCAmut, DL9 500/500 mg AM/PM) was 1 (14) number of patients (%), the “Lymphocyte count decreased, Grade 4” value (BRCAmut, DL9 500/500 mg AM/PM) was 0 number of patients (%) and the “Nausea, Grade 3” value (BRCAmut, DL9 500/500 mg AM/PM) was 0 number of patients (%). For the same compound, the “Platelet count decreased, Grade 4” value (BRCAmut, DL9 500/500 mg AM/PM) was 1 (14) number of patients (%), the “Thromboembolic event, Grade 3” value (BRCAmut, DL9 500/500 mg AM/PM) was 0 number of patients (%) and the “Thromboembolic event, Grade 4” value (BRCAmut, DL9 500/500 mg AM/PM) was 0 number of patients (%). The “Urinary tract infection, Grade 3” value (BRCAmut, DL9 500/500 mg AM/PM) was 0 number of patients (%), the “Abdominal pain, Grade 3” value (BRCAmut, all dose levels) was 2 (3) number of patients (%) and the “Alkaline phosphatase increased, Grade 3” value (BRCAmut, all dose levels) was 1 (1) number of patients (%). For the same compound, the “Anemia, Grade 3” value (BRCAmut, all dose levels) was 1 (1) number of patients (%), the “Anemia, Grade 4” value (BRCAmut, all dose levels) was 1 (1) number of patients (%) and the “Any Grade 3/4 toxicity” value (BRCAmut, all dose levels) was 17 (24) number of patients (%). For the same compound, the “Any Grade 3 toxicity” value (BRCAmut, all dose levels) was 15 (21) number of patients (%), the “Any Grade 4 toxicity” value (BRCAmut, all dose levels) was 3 (4) number of patients (%) and the “Appendicitis, Grade 3” value (BRCAmut, all dose levels) was 1 (1) number of patients (%). For the same compound, the “Aspartate aminotransferase increased, Grade 3” value (BRCAmut, all dose levels) was 1 (1) number of patients (%), the “Dehydration, Grade 3” value (BRCAmut, all dose levels) was 1 (1) number of patients (%) and the “Dyspnea, Grade 4” value (BRCAmut, all dose levels) was 1 (1) number of patients (%). For the same compound, the “Fatigue, Grade 3” value (BRCAmut, all dose levels) was 1 (1) number of patients (%), the “Headache, Grade 3” value (BRCAmut, all dose levels) was 1 (1) number of patients (%) and the “Hypophosphatemia, Grade 3” value (BRCAmut, all dose levels) was 1 (1) number of patients (%). The “Lymphocyte count decreased, Grade 3” value (BRCAmut, all dose levels) was 9 (13) number of patients (%), the “Lymphocyte count decreased, Grade 4” value (BRCAmut, all dose levels) was 1 (1) number of patients (%) and the “Nausea, Grade 3” value (BRCAmut, all dose levels) was 2 (3) number of patients (%). For the same compound, the “Platelet count decreased, Grade 4” value (BRCAmut, all dose levels) was 1 (1) number of patients (%), the “Thromboembolic event, Grade 3” value (BRCAmut, all dose levels) was 2 (3) number of patients (%) and the “Thromboembolic event, Grade 4” value (BRCAmut, all dose levels) was 1 (1) number of patients (%). For the same compound, the “Urinary tract infection, Grade 3” value (BRCAmut, all dose levels) was 1 (1) number of patients (%), the “grade 3/4 decreased lymphocyte count” value (BRCAwt group) was 18% and the “incidence of grade 3/4 toxicity” value (BRCAwt group) was 29%. For the same compound, the “Any Grade 3 toxicity” value (BRCAwt, DL1 50/50 mg AM/PM) was 0 number of patients (%), the “Basilic vein thrombosis, Grade 3” value (BRCAwt, DL1 50/50 mg AM/PM) was 0 number of patients (%) and the “Dyspnea, Grade 3” value (BRCAwt, DL1 50/50 mg AM/PM) was 0 number of patients (%). For the same compound, the “Fatigue, Grade 3” value (BRCAwt, DL1 50/50 mg AM/PM) was 0 number of patients (%), the “Hypophosphatemia, Grade 3” value (BRCAwt, DL1 50/50 mg AM/PM) was 0 number of patients (%) and the “Lymphocyte count decreased, Grade 3” value (BRCAwt, DL1 50/50 mg AM/PM) was 0 number of patients (%). For the same compound, the “Any Grade 3 toxicity” value (BRCAwt, DL2 100/50 mg AM/PM) was 1 (33) number of patients (%), the “Basilic vein thrombosis, Grade 3” value (BRCAwt, DL2 100/50 mg AM/PM) was 0 number of patients (%) and the “Dyspnea, Grade 3” value (BRCAwt, DL2 100/50 mg AM/PM) was 0 number of patients (%). The “Fatigue, Grade 3” value (BRCAwt, DL2 100/50 mg AM/PM) was 0 number of patients (%), the “Hypophosphatemia, Grade 3” value (BRCAwt, DL2 100/50 mg AM/PM) was 0 number of patients (%) and the “Lymphocyte count decreased, Grade 3” value (BRCAwt, DL2 100/50 mg AM/PM) was 1 (33) number of patients (%). The “Any Grade 3 toxicity” value (BRCAwt, DL3 100/100 mg AM/PM) was 0 number of patients (%), the “Basilic vein thrombosis, Grade 3” value (BRCAwt, DL3 100/100 mg AM/PM) was 0 number of patients (%) and the “Dyspnea, Grade 3” value (BRCAwt, DL3 100/100 mg AM/PM) was 0 number of patients (%). The “Fatigue, Grade 3” value (BRCAwt, DL3 100/100 mg AM/PM) was 0 number of patients (%), the “Hypophosphatemia, Grade 3” value (BRCAwt, DL3 100/100 mg AM/PM) was 0 number of patients (%) and the “Lymphocyte count decreased, Grade 3” value (BRCAwt, DL3 100/100 mg AM/PM) was 0 number of patients (%). For the same compound, the “Any Grade 3 toxicity” value (BRCAwt, DL6 200/200 mg AM/PM) was 2 (67) number of patients (%), the “Basilic vein thrombosis, Grade 3” value (BRCAwt, DL6 200/200 mg AM/PM) was 1 (33) number of patients (%) and the “Dyspnea, Grade 3” value (BRCAwt, DL6 200/200 mg AM/PM) was 0 number of patients (%). For the same compound, the “Fatigue, Grade 3” value (BRCAwt, DL6 200/200 mg AM/PM) was 0 number of patients (%), the “Hypophosphatemia, Grade 3” value (BRCAwt, DL6 200/200 mg AM/PM) was 0 number of patients (%) and the “Lymphocyte count decreased, Grade 3” value (BRCAwt, DL6 200/200 mg AM/PM) was 1 (33) number of patients (%). For the same compound, the “Any Grade 3 toxicity” value (BRCAwt, DL7 300/300 mg AM/PM) was 0 number of patients (%), the “Basilic vein thrombosis, Grade 3” value (BRCAwt, DL7 300/300 mg AM/PM) was 0 number of patients (%) and the “Dyspnea, Grade 3” value (BRCAwt, DL7 300/300 mg AM/PM) was 0 number of patients (%). The “Fatigue, Grade 3” value (BRCAwt, DL7 300/300 mg AM/PM) was 0 number of patients (%), the “Hypophosphatemia, Grade 3” value (BRCAwt, DL7 300/300 mg AM/PM) was 0 number of patients (%) and the “Lymphocyte count decreased, Grade 3” value (BRCAwt, DL7 300/300 mg AM/PM) was 0 number of patients (%). For the same compound, the “Any Grade 3 toxicity” value (BRCAwt, DL8 400/400 mg AM/PM) was 3 (43) number of patients (%), the “Basilic vein thrombosis, Grade 3” value (BRCAwt, DL8 400/400 mg AM/PM) was 0 number of patients (%) and the “Dyspnea, Grade 3” value (BRCAwt, DL8 400/400 mg AM/PM) was 1 (14) number of patients (%). The “Fatigue, Grade 3” value (BRCAwt, DL8 400/400 mg AM/PM) was 1 (14) number of patients (%), the “Hypophosphatemia, Grade 3” value (BRCAwt, DL8 400/400 mg AM/PM) was 1 (14) number of patients (%) and the “Lymphocyte count decreased, Grade 3” value (BRCAwt, DL8 400/400 mg AM/PM) was 1 (14) number of patients (%). For the same compound, the “Any Grade 3 toxicity” value (BRCAwt, all dose levels) was 8 (29) number of patients (%), the “Basilic vein thrombosis, Grade 3” value (BRCAwt, all dose levels) was 1 (4) number of patients (%) and the “Dyspnea, Grade 3” value (BRCAwt, all dose levels) was 1 (4) number of patients (%). For the same compound, the “Fatigue, Grade 3” value (BRCAwt, all dose levels) was 1 (4) number of patients (%), the “Hypophosphatemia, Grade 3” value (BRCAwt, all dose levels) was 1 (4) number of patients (%) and the “Lymphocyte count decreased, Grade 3” value (BRCAwt, all dose levels) was 5 (18) number of patients (%). For the same compound, the “patients who came off study after non-dose limiting nausea” value (DL7-DL9) was 6 patients, the “all-grade decreased lymphocyte count (lymphopenia)” value (all patients) was 38% and the all-grade nausea (all patients) was 65%. The “grade 3/4 lymphopenia” value (all patients) was 15%, the “grade 3 or 4 anemia” value (all patients) was 6% and the overall tolerability (continuous single-agent) was “safe and tolerable; also recorded: well-tolerated”.
